*1 amine or outer side, *2 acyl side, *3 side chain or, on linkers, in order; H or OH if unused. Where a SMILES comes first, the peptide text is derived from it. Bridges are numbered along the chain shown (N, C = ends). [ ]: non-standard residue; d: D form. X1 = CSCC[C@@H](C(=O)[*:2])N(C[C@@H](CS[*:3])NC(C)=O)[*:1]
Legend:
[1] = target: Low-density lipoprotein receptor (Homo sapiens) (UniProt P01130); assay: Displacement of S-tagged Ac-[cMPRLRGC]c-NH2 from human DsRed2-fused LDLR expressed in CHO cells at 10 uM after 1 hr by FRET assay; type: cell-based
Sequence of Low-density lipoprotein receptor (Homo sapiens) (P01130 whole entry, the tested form may be a part): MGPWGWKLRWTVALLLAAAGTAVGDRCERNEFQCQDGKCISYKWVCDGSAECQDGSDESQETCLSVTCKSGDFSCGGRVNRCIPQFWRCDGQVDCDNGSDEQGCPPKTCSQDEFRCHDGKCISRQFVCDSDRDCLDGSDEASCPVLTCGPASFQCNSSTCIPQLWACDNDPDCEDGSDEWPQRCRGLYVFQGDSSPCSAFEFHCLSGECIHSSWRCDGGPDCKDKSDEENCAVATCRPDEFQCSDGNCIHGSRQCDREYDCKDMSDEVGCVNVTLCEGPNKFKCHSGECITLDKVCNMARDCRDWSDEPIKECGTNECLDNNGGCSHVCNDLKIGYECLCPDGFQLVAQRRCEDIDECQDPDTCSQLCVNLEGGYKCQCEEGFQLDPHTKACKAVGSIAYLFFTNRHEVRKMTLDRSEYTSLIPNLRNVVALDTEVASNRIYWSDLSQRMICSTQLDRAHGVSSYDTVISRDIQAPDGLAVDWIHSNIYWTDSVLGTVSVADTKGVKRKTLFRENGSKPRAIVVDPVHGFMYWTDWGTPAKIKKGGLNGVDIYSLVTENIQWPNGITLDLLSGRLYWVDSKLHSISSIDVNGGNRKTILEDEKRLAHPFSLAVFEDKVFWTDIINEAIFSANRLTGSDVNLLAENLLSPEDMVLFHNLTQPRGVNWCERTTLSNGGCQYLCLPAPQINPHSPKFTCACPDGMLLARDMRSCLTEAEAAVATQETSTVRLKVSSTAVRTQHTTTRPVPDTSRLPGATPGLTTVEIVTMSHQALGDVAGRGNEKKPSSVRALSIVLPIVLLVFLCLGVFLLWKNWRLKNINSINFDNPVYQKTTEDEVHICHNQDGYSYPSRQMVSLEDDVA
Summary of the method: (§1)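 CHO cells stably expressing hLDLR-DsRed2 (Ham-F12, 5% FBS, Geneticin) at 800 000 cells/well were incubated in triplicate with S-tagged reference peptide (10 μM) plus test peptide (10 μM) in Ham-F12/1% BSA, 1 h, 37 °C. Scrambled and untagged peptide controls were included; values are means of at least three points.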

[2] = target: Low-density lipoprotein receptor (Homo sapiens) (UniProt P01130); assay: Displacement of S-tagged Ac-DSGL[CMPRLRGC]cDPR-NH2 from human DsRed2-fused LDLR expressed in CHO cells at 10 uM after 1 hr by FRET assay; type: cell-based; summary of the method: as §1

Row | Molecule | inhibition [1] [%] | inhibition [2] [%]
1 | CSCC[C@@H]1NC(=O)[C@H](NC(C)=O)CSSC[C@@H](C(N)=O)NC(=O)CNC(=O)[C@H](CCCNC(=N)N)NC(=O)[C@H](CC(C)C)NC(=O)[C@H](CCCNC(=N)N)NC(=O)[C@@H]2c3ccccc3CCN2C1=O | 21 | –
2 | CSCC[C@@H]1NC(=O)[C@H](NC(C)=O)CSSC[C@@H](C(N)=O)NC(=O)CNC(=O)[C@H](CCCN)NC(=O)[C@H](CC(C)C)NC(=O)[C@H](CCCN)NC(=O)[C@@H]2CCCN2C1=O | 31 | –
3 | CSCC[C@@H]1NC(=O)[C@@H](NC(=O)[C@H](CC(C)C)NC(=O)CNC(=O)[C@H](C)NC(=O)[C@H](CC(=O)O)NC(C)=O)CSSC[C@@H](C(=O)N[C@@H](CC(=O)O)C(=O)N2CCC[C@H]2C(=O)N[C@@H](CCCNC(=N)N)C(N)=O)NC(=O)CNC(=O)[C@H](CCCNC(=N)N)NC(=O)[C@H](CC(C)C)NC(=O)[C@H](CCCNC(=N)N)NC(=O)[C@@H]2CCCN2C1=O (Ac-DAGLCMPRLRGCDPR-NH2; disulfide 5-12) | – | 20
4 | CSCC[C@@H]1NC[C@H](NC(C)=O)CSSC[C@@H](C(N)=O)NC(=O)CNC(=O)[C@H](CCCNC(=N)N)NC(=O)[C@H](CC(C)C)NC(=O)[C@H](CCCNC(=N)N)NC(=O)[C@@H]2CCCN2C1=O (H-[X1]PRLRGC-NH2; disulfide 1-7) | 37 | –
5 | CSCC[C@@H]1NC(=O)[C@@H](NC(=O)[C@H](CC(C)C)NC(=O)[C@H](C)NC(=O)[C@H](CO)NC(=O)[C@H](CC(=O)O)NC(C)=O)CSSC[C@@H](C(=O)N[C@@H](CC(=O)O)C(=O)N2CCC[C@H]2C(=O)N[C@@H](CCCNC(=N)N)C(N)=O)NC(=O)CNC(=O)[C@H](CCCNC(=N)N)NC(=O)[C@H](CC(C)C)NC(=O)[C@H](CCCNC(=N)N)NC(=O)[C@@H]2CCCN2C1=O (Ac-DSALCMPRLRGCDPR-NH2; disulfide 5-12) | – | 58
6 | CSCC[C@@H]1NC(=O)[C@H](NC(C)=O)CSSC[C@@H](C(N)=O)NC(=O)CNC(=O)[C@H](CCCNC(=N)N)NC(=O)[C@H](CC(C)C)NC(=O)[C@H](CCCNC(=N)N)NC(=O)c2ccccc2NC1=O | 0 | –
7 | CSCC[C@H](NC(=O)[C@@H]1CCCN1C(=O)[C@H]1CSSC[C@H](N)C(=O)NCC(=O)N[C@@H](CCCNC(=N)N)C(=O)N[C@@H](CC(C)C)C(=O)N[C@@H](CCCNC(=N)N)C(=O)N1)C(=O)NC(C)=O | 34 | –
8 | CSCC[C@@H]1NC(=O)[C@@H](NC(=O)[C@H](CC(C)C)NC(=O)CNC(=O)[C@H](CO)NC(=O)[C@H](CC(=O)O)NC(C)=O)CSSC[C@@H](C(=O)N[C@@H](CC(=O)O)C(=O)N2CCC[C@H]2C(=O)N[C@@H](CCCNC(=N)N)C(N)=O)NC(=O)CNC(=O)[C@H](CCCNC(=N)N)NC(=O)[C@H](CC(C)C)NC(=O)[C@H](CCCNC(=N)N)NC(=O)[C@@H]2CCCN2C1=O | – | 55
9 | CC(=O)N[C@@H]1CSSC[C@@H](C(N)=O)NC(=O)CNC(=O)[C@H](CCCNC(=N)N)NC(=O)[C@H](CC(C)C)NC(=O)[C@H](CCCNC(=N)N)NC(=O)[C@@H]2CCCN2C(=O)[C@H](Cc2cccs2)NC1=O | 0 | –
10 | CSCC[C@H](NC(=O)[C@H](CS)NC(=O)[C@H](CC(C)C)NC(=O)CNC(=O)[C@H](CO)NC(=O)[C@H](CC(=O)O)NC(C)=O)C(=O)N1CCC[C@H]1C(=O)N[C@@H](CCCNC(=N)N)C(=O)N[C@@H](CC(C)C)C(=O)N[C@@H](CCCNC(=N)N)C(=O)NCC(=O)N[C@@H](CS)C(=O)N[C@@H](CC(=O)O)C(=O)N1CCC[C@H]1C(=O)N[C@@H](CCCNC(=N)N)C(N)=O | – | 50
11 | CSCC[C@H](NC(=O)[C@@H]1CCCN1C(=O)[C@@H](CCCNC(=N)N)[C@H]1CSSC[C@H](N)C(=O)NCC(=O)N[C@@H](CCCNC(=N)N)C(=O)N[C@@H](CC(C)C)C(=O)N1)C(=O)NC(C)=O | 34 | –
12 | CSCC[C@@H]1NC(=O)[C@H](NC(C)=O)Cc2cn(nn2)CC[C@@H](C(N)=O)NC(=O)CNC(=O)[C@H](CCCNC(=N)N)NC(=O)[C@H](CC(C)C)NC(=O)[C@H](CCCNC(=N)N)NC(=O)[C@@H]2CCCN2C1=O | 13 | –
13 | Ac-DSGLCMPRLRGADPR-NH2 | – | 0
14 | CSCC[C@@H]1NC(=O)C(NC(C)=O)CSCC(C(N)=O)NC(=O)CNC(=O)[C@H](CCCNC(=N)N)NC(=O)[C@H](CC(C)C)NC(=O)[C@H](CCCNC(=N)N)NC(=O)[C@@H]2CCCN2C1=O (mixture of isomers) | 41 | –
15 | CSCC[C@H](NC(=O)[C@H]1CSSC[C@H](N)C(=O)NCC(=O)N[C@@H](CCCNC(=N)N)C(=O)N[C@@H](CC(C)C)C(=O)N[C@@H](CCCNC(=N)N)C(=O)N2CCC[C@H]2C(=O)N1)C(=O)NC(C)=O | 28 | –
16 | CSCC[C@@H]1NC(=O)[C@H](NC(C)=O)CSSC[C@@H](C(N)=O)NC(=O)CNC(=O)[C@H](CCCNC(=N)N)NC(=O)[C@H](CC(C)C)NC[C@H](CCCNC(=N)N)NC(=O)[C@@H]2CCCN2C1=O | 58 | –
17 | CSCCC1NC(=O)[C@H](NC(C)=O)CNC(=O)C[C@@H](C(N)=O)NC(=O)CNC(=O)[C@H](CCCNC(=N)N)NC(=O)[C@H](CC(C)C)NC(=O)[C@H](CCCNC(=N)N)NC(=O)[C@@H]2CCCN2C1=O (single isomer, unassigned) | 12 | –
18 | CC(=O)N[C@@H]1CSSC[C@@H](C(N)=O)NC(=O)CNC(=O)[C@H](CCCNC(=N)N)NC(=O)[C@H](CC(C)C)NC(=O)[C@H](CCCNC(=N)N)NC(=O)[C@@H]2CCCN2C(=O)[C@@H]2CSCN2C1=O | 0 | –
19 | CSCC[C@@H]1NC(=O)[C@H](NC(C)=O)CSSC[C@@H](C(N)=O)NC(=O)CNC(=O)[C@H](CCCNC(=N)N)NC(=O)[C@H](CC(C)C)NC(=O)[C@H](CCCNC(=N)N)NC(=O)CN(C)C1=O | 22 | –
20 | CSCC[C@@H]1NC(=O)[C@H](NC(C)=O)CSSC[C@@H](C(N)=O)NC(=O)[C@@H](C)NC(=O)[C@H](CCCNC(=N)N)NC(=O)[C@H](CC(C)C)NC(=O)[C@H](CCCNC(=N)N)NC(=O)[C@@H]2CCCN2C1=O | 54 | –
21 | CSCC[C@@H]1NC(=O)[C@H](NC(C)=O)CSSC[C@@H](C(N)=O)NC(=O)CNC(=O)[C@H](CCCNC(=N)N)NC(=O)[C@H](CC(C)C)NC(=O)[C@H](CCCN)NC(=O)[C@@H]2CCCN2C1=O | 28 | –
22 | CSCC[C@@H]1NC(=O)[C@H](NC(C)=O)C/C=C\C[C@@H](C(N)=O)NC(=O)CNC(=O)[C@H](CCCNC(=N)N)NC(=O)[C@H](CC(C)C)NC(=O)[C@H](CCCNC(=N)N)NC(=O)[C@@H]2CCCN2C1=O | 22 | –

Next, values leading:

Row | inhibition [1] [%] | inhibition [2] [%] | Molecule
23 | 0 | – | CSCC[C@@H]1NC(=O)[C@H](NC(C)=O)CSSC[C@@H](C(N)=O)NC(=O)CNC(=O)[C@H](CCCNC(=N)N)NC(=O)[C@H](CC(C)C)NC(=O)[C@H](CCCNC(=N)N)NC[C@@H]2CCCN2C1=O
24 | – | 64 | CSCC[C@@H]1NC(=O)[C@@H](NC(=O)[C@H](C)NC(=O)CNC(=O)[C@H](CO)NC(=O)[C@H](CC(=O)O)NC(C)=O)CSSC[C@@H](C(=O)N[C@@H](CC(=O)O)C(=O)N2CCC[C@H]2C(=O)N[C@@H](CCCNC(=N)N)C(N)=O)NC(=O)CNC(=O)[C@H](CCCNC(=N)N)NC(=O)[C@H](CC(C)C)NC(=O)[C@H](CCCNC(=N)N)NC(=O)[C@@H]2CCCN2C1=O (Ac-DSGACMPRLRGCDPR-NH2; disulfide 5-12)
25 | – | 3 | CSCC[C@@H]1NC(=O)[C@@H](NC(=O)[C@H](CC(C)C)NC(=O)CNC(=O)[C@H](CO)NC(=O)[C@H](CC(=O)O)NC(C)=O)CSSC[C@@H](C(=O)N[C@@H](CC(=O)O)C(=O)N2CCC[C@H]2C(=O)N[C@@H](CCCNC(=N)N)C(N)=O)NC(=O)CNC(=O)[C@H](CCCNC(=N)N)NC(=O)[C@H](CC(C)C)NC(=O)[C@H](CCCNC(=N)N)NC(=O)[C@H](C)NC1=O (Ac-DSGLCMARLRGCDPR-NH2; disulfide 5-12)
26 | 40 | – | CSCC[C@@H]1NC(=O)[C@H](NC(C)=O)CSSC[C@@H](C(N)=O)NC(=O)CNC(=O)[C@H](CCCNC(=N)N)NC[C@H](CC(C)C)NC(=O)[C@H](CCCNC(=N)N)NC(=O)[C@@H]2CCCN2C1=O
27 | 0 | – | COCC[C@@H]1NC(=O)[C@H](NC(C)=O)CSSC[C@@H](C(N)=O)NC(=O)CNC(=O)[C@H](CCCNC(=N)N)NC(=O)[C@H](CC(C)C)NC(=O)[C@H](CCCNC(=N)N)NC(=O)[C@@H]2CCCN2C1=O
28 | 0 | – | CSCC[C@@H]1NC(=O)[C@H](NC(C)=O)CNC(=N)NC[C@@H](C(N)=O)NC(=O)CNC(=O)[C@H](CCCNC(=N)N)NC(=O)[C@H](CC(C)C)NC(=O)[C@H](CCCNC(=N)N)NC(=O)[C@@H]2CCCN2C1=O
29 | 0 | – | CSCC[C@@H]1NC(=O)[C@H](NC(C)=O)CSSC[C@@H](C(N)=O)NC(=O)CNC(=O)[C@H](CCCN)NC(=O)[C@H](CC(C)C)NC(=O)[C@H](CCCNC(=N)N)NC(=O)[C@@H]2CCCN2C1=O
30 | – | 0 | CC(=O)N[C@@H](CC(=O)O)C(=O)N[C@@H](CO)C(=O)NCC(=O)N[C@@H](CC(C)C)C(=O)N[C@H]1CSSC[C@@H](C(=O)N[C@@H](CC(=O)O)C(=O)N2CCC[C@H]2C(=O)N[C@@H](CCCNC(=N)N)C(N)=O)NC(=O)CNC(=O)[C@H](CCCNC(=N)N)NC(=O)[C@H](CC(C)C)NC(=O)[C@H](CCCNC(=N)N)NC(=O)[C@@H]2CCCN2C(=O)[C@H](C)NC1=O (Ac-DSGLCAPRLRGCDPR-NH2; disulfide 5-12)
31 | – | 52 | CSCC[C@@H]1NC(=O)[C@@H](NC(=O)[C@H](CC(C)C)NC(=O)CNC(=O)[C@H](CO)NC(=O)[C@H](CC(=O)O)NC(C)=O)CSSC[C@@H](C(=O)N[C@@H](CC(=O)O)C(=O)N[C@@H](C)C(=O)N[C@@H](CCCNC(=N)N)C(N)=O)NC(=O)CNC(=O)[C@H](CCCNC(=N)N)NC(=O)[C@H](CC(C)C)NC(=O)[C@H](CCCNC(=N)N)NC(=O)[C@@H]2CCCN2C1=O (Ac-DSGLCMPRLRGCDAR-NH2; disulfide 5-12)
32 | 33 | – | CSCC[C@H]1CN2CCC[C@H]2C(=O)N[C@@H](CCCNC(=N)N)C(=O)N[C@@H](CC(C)C)C(=O)N[C@@H](CCCNC(=N)N)C(=O)NCC(=O)N[C@H](C(N)=O)CSSC[C@@H](NC(C)=O)C(=O)N1
